Results taken from ChEMBL document CHEMBL1155876 (J Med Chem, 2008).

How the values were obtained:
[1] = Cmax in CD1 mouse at 30 mg/kg, po; format: ADME, organism-based; set-up: dose 30 mg/kg, route oral; details: in vivo
[2] = AUClast in CD1 mouse at 30 mg/kg, po; format: ADME, organism-based; set-up: time 0 - last, dose 30 mg/kg, route oral; details: plasma
Aurora kinase B [3] = target: T1, Aurora kinase B (Homo sapiens, UniProt Q96GD4); assay: Inhibition of Aurora B
Aurora kinase A [4] = target: T2, Aurora kinase A (Homo sapiens, UniProt O14965); assay: Inhibition of Aurora A
T2 sequence (O14965 whole entry): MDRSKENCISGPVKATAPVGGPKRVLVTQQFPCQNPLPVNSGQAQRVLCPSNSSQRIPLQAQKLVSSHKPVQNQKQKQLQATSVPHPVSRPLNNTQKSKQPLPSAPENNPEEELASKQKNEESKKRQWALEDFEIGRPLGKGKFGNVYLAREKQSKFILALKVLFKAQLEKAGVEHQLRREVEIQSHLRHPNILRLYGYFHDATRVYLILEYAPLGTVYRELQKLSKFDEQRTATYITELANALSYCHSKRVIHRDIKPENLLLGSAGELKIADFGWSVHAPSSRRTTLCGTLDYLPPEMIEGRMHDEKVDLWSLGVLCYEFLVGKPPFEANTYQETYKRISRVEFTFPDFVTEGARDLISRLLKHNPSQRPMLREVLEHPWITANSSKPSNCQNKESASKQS

MCF7 = assay: Antiproliferative activity against human MCF7 cells; format: functional, cell-based
Summary of the method: (§1)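 HCT116, HT29 or MCF7 cells were seeded on day 0 in 1:1 Ham's F12/DMEM-high glucose with 10% FBS and 2 mM L-glutamine, then kept overnight at 37 °C in 5% CO2. On day 1, inhibitor in DMSO, diluted 20-fold in serum- and glutamine-free medium, was added. Viability was read on day 4 as total ATP by CellTiter-Glo luminescence.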

HT-29 = assay: Antiproliferative activity against human HT29 cells; format: functional, cell-based; summary of the method: as §1
Aurora kinase B [5] = target: T1, Aurora kinase B; assay: Inhibition of Aurora B assessed as loss of phospho histone H3 in human HCT cells; format: cell-based
[6] = target: Receptor-type tyrosine-protein kinase FLT3 (Homo sapiens, UniProt P36888); assay: Inhibition of Flt3
[7] = target: Cyclin-dependent kinase 2 (Homo sapiens, UniProt P24941); assay: Inhibition of CDK2/CyclinA
[8] = target: Vascular endothelial growth factor receptor 2 (Homo sapiens, UniProt P35968); assay: Inhibition of KDR
[9] = Clearance in CD1 mouse 1 mg/kg, iv; format: ADME, organism-based; set-up: dose 1 mg/kg, route intravenous; details: in vivo
Summary of the method: (§2)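 A single 1 mg/kg iv dose was given. Vehicles: CD-1 mice (female, 3 per time point), 5% DMSO/5% Cremophor; SD rats (male, 3 per route), 80% PEG; beagles (male, 3 per route), 60% PEG. PK parameters were calculated from averaged serum levels (N = 3).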

[10] = Oral bioavailability in Sprague-Dawley rat 5 mg/kg; format: ADME, organism-based; details: in vivo
Summary of the method: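 Male Sprague-Dawley rats, three per route. Oral dose 5 mg/kg as a solution in 80% PEG; iv dose 1 mg/kg, also as an 80% PEG solution. PK parameters calculated from averaged serum levels (N = 3).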

Mus musculus [11] = assay: Toxicity in athymic mouse xenografted with human HCT116 cells assessed as loss of body weight at 10 mg/kg, po qd; format: organism-based, HCT-116; set-up: dose 10 mg/kg, route oral; details: in vivo
Summary of the method: (§3)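 Female athymic nude mice, 5 × 10^6 HCT-116 cells injected subcutaneously in the right flank. At a mean tumor volume of ~150 mm3, mice were randomized to groups (N = 10). Oral QD dosing at 0, 1, 2.5, 5 or 10 mg/kg as a suspension in 20% HP-β-cyclodextrin (100 µL). Three mice per group were taken for PD after 2 days; the rest were dosed for 21 days. Body weight was followed, with euthanasia at 20% weight loss.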

Mus musculus [12] = assay: Toxicity in athymic mouse xenografted with human HCT116 cells assessed as bone marrow depletion at 10 mg/kg, po qd; format: organism-based, HCT-116; set-up: dose 10 mg/kg, route oral; details: in vivo; summary of the method: as §3
Aurora kinase A [13] = target: T2, Aurora kinase A; assay: Inhibition of Aurora A in human HCT cells assessed as loss of autophosphorylation of Aurora A; format: cell-based
Aurora kinase B [14] = target: T1, Aurora kinase B; assay: Inhibition of Aurora B assessed as loss of phospho histone H3 in human […] cells; format: cell-based
[15] = Clearance in Beagle dog 1 mg/kg, iv; format: ADME, organism-based, Canis lupus familiaris; set-up: dose 1 mg/kg, route intravenous; details: in vivo; summary of the method: as §2
Mus musculus [16] = assay: Toxicity in athymic mouse xenografted with human HCT116 cells assessed as gastrointestinal hypocellularity at 10 mg/kg, po qd; details: in vivo
Mus musculus [17] = assay: Oral bioavailability in CD1 mouse 5 mg/kg; format: ADME, organism-based; details: in vivo
Summary of the method: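 Female CD-1 mice, three per time point. Oral dose 5 mg/kg as a solution in 80% polyethylene glycol; iv reference dose 1 mg/kg as a solution in 5% DMSO, 5% Cremophor. PK parameters calculated from mean serum levels (N = 3).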

[18] = target: Proto-oncogene tyrosine-protein kinase Src (Homo sapiens, UniProt P12931); assay: Inhibition of Src
[19] = Oral bioavailability in Beagle dog 5 mg/kg; format: ADME, organism-based, Canis lupus familiaris; details: in vivo
Summary of the method: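 Three male beagles per route. Oral dose 5 mg/kg given as a solution in 80% PEG; iv comparator 1 mg/kg delivered in 60% PEG. Mean serum concentrations (N = 3) used to derive PK parameters.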

[20] = target: Serine/threonine-protein kinase Chk1 (Homo sapiens, UniProt O14757); assay: Inhibition of Chk1
[21] = target: Glycogen synthase kinase-3 beta (Homo sapiens, UniProt P49841); assay: Inhibition of GSK3-beta
[22] = Clearance in Sprague-Dawley rat 1 mg/kg, iv; format: ADME, organism-based; set-up: dose 1 mg/kg, route intravenous; details: in vivo; summary of the method: as §2
HCT-116 = assay: Antiproliferative activity against human HCT116 cells

T1 sequence (Q96GD4 whole entry): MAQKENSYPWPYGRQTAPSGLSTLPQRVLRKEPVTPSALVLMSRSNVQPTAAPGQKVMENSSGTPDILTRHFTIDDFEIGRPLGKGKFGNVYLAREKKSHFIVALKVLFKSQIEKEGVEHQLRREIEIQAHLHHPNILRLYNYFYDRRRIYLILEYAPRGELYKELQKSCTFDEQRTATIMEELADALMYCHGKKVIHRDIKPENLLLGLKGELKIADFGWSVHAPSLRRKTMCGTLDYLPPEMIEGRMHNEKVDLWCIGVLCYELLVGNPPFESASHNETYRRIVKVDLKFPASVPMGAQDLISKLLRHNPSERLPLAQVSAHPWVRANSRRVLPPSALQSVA
Chain of Vascular endothelial growth factor receptor 2 (P35968 whole entry): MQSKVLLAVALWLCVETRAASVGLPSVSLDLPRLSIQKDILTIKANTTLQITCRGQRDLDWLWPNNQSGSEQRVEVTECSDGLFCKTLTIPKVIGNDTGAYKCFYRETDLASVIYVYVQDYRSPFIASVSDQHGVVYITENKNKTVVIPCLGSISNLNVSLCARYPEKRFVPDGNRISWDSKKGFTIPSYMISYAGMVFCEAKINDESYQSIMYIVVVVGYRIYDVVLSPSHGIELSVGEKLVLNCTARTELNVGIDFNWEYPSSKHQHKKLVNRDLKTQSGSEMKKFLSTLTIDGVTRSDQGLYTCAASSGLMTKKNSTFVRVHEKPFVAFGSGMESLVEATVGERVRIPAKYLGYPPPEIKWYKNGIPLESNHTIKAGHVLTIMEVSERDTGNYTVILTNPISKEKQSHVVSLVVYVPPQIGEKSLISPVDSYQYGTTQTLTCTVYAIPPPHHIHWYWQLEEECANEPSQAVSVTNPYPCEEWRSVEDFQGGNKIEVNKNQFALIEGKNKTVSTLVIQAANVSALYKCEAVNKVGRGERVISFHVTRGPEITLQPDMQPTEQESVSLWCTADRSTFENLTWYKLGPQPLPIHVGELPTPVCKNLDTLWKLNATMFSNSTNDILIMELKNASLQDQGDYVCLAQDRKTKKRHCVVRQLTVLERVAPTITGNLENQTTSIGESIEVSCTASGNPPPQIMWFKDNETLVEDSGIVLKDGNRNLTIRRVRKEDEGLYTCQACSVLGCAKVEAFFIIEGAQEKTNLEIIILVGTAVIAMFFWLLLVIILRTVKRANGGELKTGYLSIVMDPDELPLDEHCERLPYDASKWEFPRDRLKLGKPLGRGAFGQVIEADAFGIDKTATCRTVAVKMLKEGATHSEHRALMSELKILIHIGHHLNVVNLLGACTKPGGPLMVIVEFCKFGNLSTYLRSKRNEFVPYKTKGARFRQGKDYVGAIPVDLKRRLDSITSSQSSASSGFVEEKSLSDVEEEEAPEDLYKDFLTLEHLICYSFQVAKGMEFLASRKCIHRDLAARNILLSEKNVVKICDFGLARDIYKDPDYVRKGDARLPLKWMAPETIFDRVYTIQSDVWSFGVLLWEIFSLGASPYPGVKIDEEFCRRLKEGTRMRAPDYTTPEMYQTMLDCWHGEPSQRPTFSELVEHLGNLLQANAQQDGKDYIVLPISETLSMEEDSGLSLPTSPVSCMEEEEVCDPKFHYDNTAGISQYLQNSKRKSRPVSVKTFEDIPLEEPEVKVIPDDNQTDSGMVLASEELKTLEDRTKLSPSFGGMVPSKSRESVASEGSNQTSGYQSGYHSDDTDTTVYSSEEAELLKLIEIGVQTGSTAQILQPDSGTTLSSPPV
Chain of Receptor-type tyrosine-protein kinase FLT3 (P36888 whole entry): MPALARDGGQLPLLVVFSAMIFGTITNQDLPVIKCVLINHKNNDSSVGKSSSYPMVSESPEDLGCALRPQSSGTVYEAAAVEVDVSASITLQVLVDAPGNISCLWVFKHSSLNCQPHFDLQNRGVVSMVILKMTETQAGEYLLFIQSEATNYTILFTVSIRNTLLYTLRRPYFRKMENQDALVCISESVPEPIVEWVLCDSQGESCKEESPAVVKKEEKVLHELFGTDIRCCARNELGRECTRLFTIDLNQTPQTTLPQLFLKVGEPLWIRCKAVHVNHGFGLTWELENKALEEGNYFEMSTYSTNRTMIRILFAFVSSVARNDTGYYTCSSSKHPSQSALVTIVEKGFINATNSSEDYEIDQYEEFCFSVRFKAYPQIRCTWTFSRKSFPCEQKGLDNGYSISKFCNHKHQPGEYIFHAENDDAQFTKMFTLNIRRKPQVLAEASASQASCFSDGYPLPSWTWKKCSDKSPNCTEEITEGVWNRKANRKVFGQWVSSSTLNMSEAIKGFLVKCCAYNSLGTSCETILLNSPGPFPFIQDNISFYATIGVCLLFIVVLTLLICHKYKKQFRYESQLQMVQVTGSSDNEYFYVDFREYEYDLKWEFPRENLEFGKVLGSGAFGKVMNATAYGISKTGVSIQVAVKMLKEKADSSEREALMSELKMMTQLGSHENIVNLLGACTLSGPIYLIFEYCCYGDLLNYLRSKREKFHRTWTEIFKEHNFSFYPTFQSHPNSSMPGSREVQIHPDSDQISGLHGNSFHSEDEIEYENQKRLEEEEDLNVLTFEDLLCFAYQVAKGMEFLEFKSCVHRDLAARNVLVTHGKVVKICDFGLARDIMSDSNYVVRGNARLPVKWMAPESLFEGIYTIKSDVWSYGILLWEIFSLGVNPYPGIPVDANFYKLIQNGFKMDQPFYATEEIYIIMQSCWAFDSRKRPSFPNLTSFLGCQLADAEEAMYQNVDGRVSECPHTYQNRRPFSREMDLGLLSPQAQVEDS
Chain of Glycogen synthase kinase-3 beta (P49841 whole entry): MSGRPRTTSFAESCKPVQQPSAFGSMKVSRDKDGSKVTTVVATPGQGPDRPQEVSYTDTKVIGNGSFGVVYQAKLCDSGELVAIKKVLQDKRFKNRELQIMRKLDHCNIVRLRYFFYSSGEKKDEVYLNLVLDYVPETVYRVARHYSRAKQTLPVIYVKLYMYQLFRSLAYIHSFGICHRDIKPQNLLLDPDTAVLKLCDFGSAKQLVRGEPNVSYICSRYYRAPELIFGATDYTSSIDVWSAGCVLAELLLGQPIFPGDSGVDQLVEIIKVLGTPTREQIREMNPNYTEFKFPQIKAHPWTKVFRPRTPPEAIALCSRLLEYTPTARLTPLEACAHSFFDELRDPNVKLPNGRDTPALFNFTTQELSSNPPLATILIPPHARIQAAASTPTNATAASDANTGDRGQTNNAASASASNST
Chain of Serine/threonine-protein kinase Chk1 (O14757 whole entry): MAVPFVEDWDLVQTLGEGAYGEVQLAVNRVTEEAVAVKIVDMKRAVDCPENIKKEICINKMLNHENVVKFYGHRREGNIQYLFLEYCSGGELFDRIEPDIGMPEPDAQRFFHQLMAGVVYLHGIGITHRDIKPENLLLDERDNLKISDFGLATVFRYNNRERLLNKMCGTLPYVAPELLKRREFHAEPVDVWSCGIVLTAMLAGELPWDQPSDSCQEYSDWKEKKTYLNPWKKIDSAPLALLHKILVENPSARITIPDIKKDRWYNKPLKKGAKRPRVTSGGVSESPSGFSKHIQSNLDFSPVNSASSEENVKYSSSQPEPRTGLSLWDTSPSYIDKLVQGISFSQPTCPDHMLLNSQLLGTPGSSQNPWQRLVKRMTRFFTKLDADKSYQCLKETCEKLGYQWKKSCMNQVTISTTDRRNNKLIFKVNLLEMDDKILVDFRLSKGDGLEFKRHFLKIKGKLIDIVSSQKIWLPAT
Chain of Proto-oncogene tyrosine-protein kinase Src (P12931 2-536 limits assumed): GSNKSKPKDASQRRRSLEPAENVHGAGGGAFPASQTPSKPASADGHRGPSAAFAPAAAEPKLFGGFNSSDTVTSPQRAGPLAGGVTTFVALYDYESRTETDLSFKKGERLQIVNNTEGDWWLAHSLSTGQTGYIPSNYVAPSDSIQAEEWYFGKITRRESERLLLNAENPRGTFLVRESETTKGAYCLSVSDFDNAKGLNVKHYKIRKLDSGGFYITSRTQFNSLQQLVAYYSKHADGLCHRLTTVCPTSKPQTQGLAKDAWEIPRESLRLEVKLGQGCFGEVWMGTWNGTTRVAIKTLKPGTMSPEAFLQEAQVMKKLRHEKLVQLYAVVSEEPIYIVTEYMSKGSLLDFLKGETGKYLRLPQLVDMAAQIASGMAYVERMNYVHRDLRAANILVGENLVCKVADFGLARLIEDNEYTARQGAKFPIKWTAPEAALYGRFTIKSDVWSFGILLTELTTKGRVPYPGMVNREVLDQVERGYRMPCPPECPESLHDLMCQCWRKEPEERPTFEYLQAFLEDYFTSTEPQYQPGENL

| Compound | IC50 (Aurora kinase B [3]) | IC50 (Aurora kinase A [4]) | IC50 (MCF7) | IC50 (HT-29) | also measured |
| --- | --- | --- | --- | --- | --- |
| Cc1cc(-c2nc3cc4c(cc3[nH]2)NC(=O)C4(C)C)n[nH]1 | 150 nM | 180 nM |  |  | Cmax [1]: 0.88 µM; AUC(0-t) [2]: 1.5 µM·h |
| Cc1cc(-c2cc3ccccc3[nH]2)n[nH]1 | 510 nM | 1100 nM |  |  |  |
| Cc1[nH]nc2c1Cc1c-2[nH]c2ccccc12 | 880 nM | 870 nM | > 20000 nM | > 20000 nM |  |
| CCN1C(=O)C(C)(C)c2cc3[nH]c4c(c3cc21)CCCc1c-4n[nH]c1C | 5 nM |  |  |  | IC50 (Aurora kinase B [5]): 310 nM; IC50 [6]: 2 nM; IC50 [7]: 15 µM; IC50 [8]: 12 nM; clearance [9]: 25 mL/min/kg; bioavailability [10]: 97%; Activity (Mus musculus [11]): Toxic; Activity (Mus musculus [12]): Toxic; IC50 (Aurora kinase A [13]): 160 nM; IC50 (Aurora kinase B [14]): 100 nM; clearance [15]: 34 mL/min/kg; Activity (Mus musculus [16]): Toxic; F (Mus musculus [17]): 178%; IC50 [18]: 250 nM; bioavailability [19]: 56%; IC50 [20]: 85 nM; IC50 [21]: 7.7 µM; clearance [22]: 22 mL/min/kg |
| Cc1cc(Nc2cc(N3CCN(C)CC3)nc(Sc3ccc(NC(=O)C4CC4)cc3)n2)n[nH]1 [TOZASERTIB] |  |  | 48 nM | 150 nM | IC50 (HCT-116): 53 nM |
| c1ccc2c3c([nH]c2c1)-c1n[nH]c(C2CC2)c1CC3 |  | 110 nM |  |  |  |
| c1ccc2c3c([nH]c2c1)-c1n[nH]cc1CC3 |  | 300 nM |  |  |  |
| OCc1[nH]nc2c1CCc1c-2[nH]c2ccccc12 |  | 340 nM |  |  |  |
| CCOC(=O)c1[nH]nc2c1CCc1c-2[nH]c2ccccc12 |  | 5700 nM |  |  |  |

More lines, in order of falling IC50 (Aurora kinase A [4]), values ahead:

| IC50 (Aurora kinase B [3]) | IC50 (Aurora kinase A [4]) | IC50 (MCF7) | IC50 (HT-29) | Compound | also measured |
| --- | --- | --- | --- | --- | --- |
| 86 nM | 72 nM | 1500 nM | 2600 nM | Cc1[nH]nc2c1CCCc1c-2[nH]c2cc3c(cc12)C(C)(C)C(=O)N3 |  |
| 130 nM | 69 nM |  |  | CCN1C(=O)C(C)(C)c2cc3nc(-c4cc(C)[nH]n4)[nH]c3cc21 | Cmax [1]: 51 µM; AUC(0-t) [2]: 180 µM·h |
| 220 nM | 51 nM | 4500 nM | > 20000 nM | Cc1[nH]nc2c1CCc1c-2[nH]c2ccccc12 |  |
| 22 nM | 42 nM | 670 nM | 2600 nM | Cc1[nH]nc2c1CCCC1c3ccccc3NC21 (stereo not given) |  |
|  | 2 nM | 100 nM | 30 nM | Cc1[nH]nc2c1CCCc1c-2[nH]c2cc3c(cc12)NC(=O)C3(C)C |  |
